ChEMBL document CHEMBL3792377, “Synthesis and characterization of a series of chiral alkoxymethyl morpholine analogs as dopamine receptor 4 (D4R) antagonists” (Bioorg Med Chem Lett, 2016)

Key:
[1] = Drug uptake in rat brain at 0.25 mg/kg, iv administered through cassette dosing at 0.25 hrs; assay type: ADME, organism-based; conditions: read-out: Drug uptake
[2] = Ratio of drug level in brain to plasma in rat at 0.25 mg/kg, iv administered through cassette dosing at 0.25 hrs; assay type: ADME, organism-based
D(4) dopamine receptor = target: T1, D(4) dopamine receptor (Homo sapiens, UniProt P21917); test: Displacement of [3H]-Spiperone from human recombinant dopamine D4 receptor expressed in CHOK1 cells; assay type: cell-based, CHO-K1
T1 sequence (P21917 whole entry): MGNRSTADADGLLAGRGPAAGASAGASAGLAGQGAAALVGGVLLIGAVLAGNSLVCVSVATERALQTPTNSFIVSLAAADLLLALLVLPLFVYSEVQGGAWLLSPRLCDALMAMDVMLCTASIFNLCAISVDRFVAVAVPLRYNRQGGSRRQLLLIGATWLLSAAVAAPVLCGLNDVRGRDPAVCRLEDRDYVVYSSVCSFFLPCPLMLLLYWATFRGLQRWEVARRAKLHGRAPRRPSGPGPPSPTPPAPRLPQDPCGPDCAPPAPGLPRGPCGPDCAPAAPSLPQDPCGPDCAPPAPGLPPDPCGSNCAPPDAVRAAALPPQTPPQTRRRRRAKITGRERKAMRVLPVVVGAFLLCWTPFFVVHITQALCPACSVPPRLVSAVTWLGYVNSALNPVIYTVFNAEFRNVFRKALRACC
Procedure, shortened: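 Radioligand binding at human D4 receptor using [3H]-spiperone, run as a contract assay in duplicate. IC50 and Ki were derived from concentration–response data. Single-point values are % inhibition of specific binding at 10 µM test compound.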

[3] = Fraction unbound in human plasma by equilibrium dialysis method; assay type: ADME, cell-free
[4] = Plasma concentration in rat at 0.25 mg/kg, iv administered through cassette dosing at 0.25 hrs; assay type: ADME, organism-based
Plasma = test: Fraction unbound in rat plasma by equilibrium dialysis method; assay type: ADME, cell-free
Liver microsome [5] = test: Drug level in human liver microsomes treated with (S)-2-((6-chloropyridin-2-yloxy)methyl)-4-((6-fluoro-1H-indol-3-yl)methyl)morpholine in presence of NADPH; assay type: ADME
Procedure, shortened: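 Human liver microsomes incubated with compound plus NADPH, alongside a matched no-NADPH incubation; samples profiled for remaining parent and for metabolites formed.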

D(1B) dopamine receptor [6] = target: T2, D(1B) dopamine receptor (Homo sapiens, UniProt P21918); test: Displacement of [3H]-SCH-23390 from human recombinant dopamine D5 receptor expressed in CHO cells; assay type: cell-based
[7] = target: Dopamine receptors; D3 & D4 (Homo sapiens) (UniProt P35462+P21917); test: Selectivity ratio of Ki for human recombinant dopamine D3 receptor to Ki for human recombinant dopamine D4 receptor
Liver microsome [8] = test: Metabolic stability in rat liver microsomes in absence of NADPH; assay type: ADME
D(2) dopamine receptor [9] = target: T3, D(2) dopamine receptor (Homo sapiens, UniProt P14416); conditions: CHO, 1 uM
Homo sapiens [10] = species: Homo sapiens; test: Selectivity ratio of Ki for human recombinant dopamine D5 receptor to Ki for human recombinant dopamine D4 receptor
Liver microsome [11] = test: Drug metabolism in rat liver microsomes assessed as oxidative dealkylated metabolite formation in presence of NADPH; assay type: ADME
Homo sapiens [12] = species: Homo sapiens; test: Selectivity ratio of Ki for human recombinant dopamine D2L receptor to Ki for human recombinant dopamine D4 receptor
Liver microsome [13] = test: Metabolic stability in human liver microsomes in absence of NADPH; assay type: ADME
D(1A) dopamine receptor [14] = target: T4, D(1A) dopamine receptor (Homo sapiens, UniProt P21728); test: Displacement of [3H]-SCH-23390 from human recombinant dopamine D1 receptor expressed in CHO cells; assay type: cell-based
D(2) dopamine receptor [15] = target: T3, D(2) dopamine receptor; test: Displacement of [3H]-Spiperone from human recombinant dopamine D2S receptor expressed in CHO cells at 10 uM relative to control; assay type: cell-based
Procedure, shortened: (§1)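 Off-target dopamine receptor radioligand binding (D1, D2L, D2S, D3, D5), run as a contract assay. Test compound at a single concentration of 10 µM, reported as % inhibition of specific binding, measured in duplicate.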

Liver microsome [16] = test: Drug metabolism in human liver microsomes assessed as (S)-2-((6-chloropyridin-2-yloxy)methyl)morpholine formation in presence of NADPH; assay type: ADME
D(1B) dopamine receptor [17] = target: T2, D(1B) dopamine receptor; conditions: CHO, 1 uM
Homo sapiens [18] = species: Homo sapiens; test: Selectivity ratio of Ki for human recombinant dopamine D2S receptor to Ki for human recombinant dopamine D4 receptor
D(1A) dopamine receptor [19] = target: T4, D(1A) dopamine receptor; conditions: CHO, 1 uM
D(3) dopamine receptor [20] = target: T5, D(3) dopamine receptor (Homo sapiens, UniProt P35462); test: Displacement of [3H]-Spiperone from human recombinant dopamine D3 receptor expressed in CHO cells; assay type: cell-based
D(2) dopamine receptor [21] = target: T3, D(2) dopamine receptor; test: Displacement of [3H]-Spiperone from human recombinant dopamine D2L receptor expressed in CHO cells; assay type: cell-based
D(3) dopamine receptor [22] = target: T5, D(3) dopamine receptor; conditions: CHO, 1 uM
D(2) dopamine receptor [23] = target: T3, D(2) dopamine receptor; conditions: CHO, 1 uM; remark: listed apart in the source
D(2) dopamine receptor [24] = target: T3, D(2) dopamine receptor; test: Displacement of [3H]-Spiperone from human recombinant dopamine D2S receptor expressed in CHO cells; assay type: cell-based
Homo sapiens [25] = species: Homo sapiens; test: Selectivity ratio of Ki for human recombinant dopamine D1 receptor to Ki for human recombinant dopamine D4 receptor
D(1A) dopamine receptor [26] = target: T4, D(1A) dopamine receptor; test: Displacement of [3H]-SCH-23390 from human recombinant dopamine D1 receptor expressed in CHO cells at 10 uM relative to control; assay type: cell-based; procedure, shortened: as §1
D(3) dopamine receptor [27] = target: T5, D(3) dopamine receptor; test: Displacement of [3H]-Spiperone from human recombinant dopamine D3 receptor expressed in CHO cells at 10 uM relative to control; assay type: cell-based; procedure, shortened: as §1
D(1B) dopamine receptor [28] = target: T2, D(1B) dopamine receptor; test: Displacement of [3H]-SCH-23390 from human recombinant dopamine D5 receptor expressed in CHO cells at 10 uM relative to control; assay type: cell-based; procedure, shortened: as §1
D(2) dopamine receptor [29] = target: T3, D(2) dopamine receptor; test: Displacement of [3H]-Spiperone from human recombinant dopamine D2L receptor expressed in CHO cells at 10 uM relative to control; assay type: cell-based; procedure, shortened: as §1

T2 sequence (P21918 whole entry): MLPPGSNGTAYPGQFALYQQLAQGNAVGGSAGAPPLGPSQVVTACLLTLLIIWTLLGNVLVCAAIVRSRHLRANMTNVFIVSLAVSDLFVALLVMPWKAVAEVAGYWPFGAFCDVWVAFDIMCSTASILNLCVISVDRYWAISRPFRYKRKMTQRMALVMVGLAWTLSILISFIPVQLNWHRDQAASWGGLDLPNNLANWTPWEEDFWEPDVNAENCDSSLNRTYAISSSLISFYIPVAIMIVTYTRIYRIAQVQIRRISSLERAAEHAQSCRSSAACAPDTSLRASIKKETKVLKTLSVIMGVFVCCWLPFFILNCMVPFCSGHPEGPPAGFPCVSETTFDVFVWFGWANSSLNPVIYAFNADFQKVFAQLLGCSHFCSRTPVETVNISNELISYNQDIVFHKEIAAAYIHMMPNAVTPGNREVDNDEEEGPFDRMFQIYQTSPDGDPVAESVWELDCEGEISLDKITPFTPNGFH
T3 sequence (P14416 whole entry): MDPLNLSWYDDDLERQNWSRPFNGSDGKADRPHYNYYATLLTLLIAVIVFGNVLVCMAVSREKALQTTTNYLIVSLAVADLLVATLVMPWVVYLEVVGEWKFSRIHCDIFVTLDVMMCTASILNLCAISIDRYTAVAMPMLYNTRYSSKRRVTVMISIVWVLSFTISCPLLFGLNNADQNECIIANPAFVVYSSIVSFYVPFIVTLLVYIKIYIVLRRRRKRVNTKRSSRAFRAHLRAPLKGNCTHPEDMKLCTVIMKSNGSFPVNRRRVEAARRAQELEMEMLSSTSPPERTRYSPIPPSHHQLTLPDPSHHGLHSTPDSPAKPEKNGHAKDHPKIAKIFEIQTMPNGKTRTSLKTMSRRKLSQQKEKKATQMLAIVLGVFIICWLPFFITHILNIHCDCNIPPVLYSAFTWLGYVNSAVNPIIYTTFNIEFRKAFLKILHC
T4 sequence (P21728 whole entry): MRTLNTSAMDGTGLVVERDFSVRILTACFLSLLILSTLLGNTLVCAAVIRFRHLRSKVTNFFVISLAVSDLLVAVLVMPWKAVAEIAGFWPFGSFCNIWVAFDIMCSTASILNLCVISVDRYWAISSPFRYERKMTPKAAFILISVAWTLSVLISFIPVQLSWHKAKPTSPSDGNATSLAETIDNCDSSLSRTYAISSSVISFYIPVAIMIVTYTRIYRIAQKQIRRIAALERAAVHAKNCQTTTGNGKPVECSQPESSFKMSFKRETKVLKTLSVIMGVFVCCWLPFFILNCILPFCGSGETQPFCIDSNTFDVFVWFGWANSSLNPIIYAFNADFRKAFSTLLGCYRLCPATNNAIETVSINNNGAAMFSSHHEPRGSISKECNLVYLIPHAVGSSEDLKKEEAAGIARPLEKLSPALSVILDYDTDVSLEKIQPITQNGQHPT
Sequence of Dopamine receptors; D3 & D4 (Homo sapiens) (P35462 whole entry, looked up, one chain of several): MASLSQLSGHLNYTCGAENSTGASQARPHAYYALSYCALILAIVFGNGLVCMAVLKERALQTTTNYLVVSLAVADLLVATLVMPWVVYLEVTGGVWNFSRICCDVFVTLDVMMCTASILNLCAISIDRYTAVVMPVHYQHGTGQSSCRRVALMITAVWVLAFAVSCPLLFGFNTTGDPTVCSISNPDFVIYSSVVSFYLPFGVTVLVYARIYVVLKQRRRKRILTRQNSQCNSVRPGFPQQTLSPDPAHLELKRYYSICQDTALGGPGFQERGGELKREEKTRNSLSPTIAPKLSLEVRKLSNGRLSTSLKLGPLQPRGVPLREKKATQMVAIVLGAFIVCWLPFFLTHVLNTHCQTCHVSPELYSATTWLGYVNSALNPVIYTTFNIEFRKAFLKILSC
T5 sequence (P35462 whole entry): as the sequence (P35462 whole entry, looked up, one chain of several) above

Compound	concentration at 0.25 h [1]	Kp [2]	IC50 (D(4) dopamine receptor)	Ki (D(4) dopamine receptor)	Fu [3]	concentration at 0.25 h [4]	Fu (Plasma)	inhibition (D(2) dopamine receptor [15])	inhibition (D(1A) dopamine receptor [26])	inhibition (D(3) dopamine receptor [27])	inhibition (D(1B) dopamine receptor [28])	inhibition (D(2) dopamine receptor [29])	other results
Clc1cccc(OC[C@@H]2CNCCO2)n1	–	–	–	–	–	–	–	–	–	–	–	–	Drug metabolism (Liver microsome [5]): metabolite_detected
Clc1ccc(CN2CCO[C@H](CSc3ccccc3)C2)cc1	131 ng/g	5.03	34 nM	9.4 nM	0.008	26.1 ng/mL	0.005	< 50%	–	–	–	–	Ki (D(1B) dopamine receptor [6]): > 10 µM; Ratio Ki [7]: > 1000; Ratio Ki (Homo sapiens [10]): > 1000; Ratio Ki (Homo sapiens [12]): > 1000; Ki (D(1A) dopamine receptor [14]): > 10 µM; Ratio Ki (Homo sapiens [18]): > 1000; Ki (D(3) dopamine receptor [20]): > 10 µM; Ki (D(2) dopamine receptor [21]): > 10 µM; Ki (D(2) dopamine receptor [24]): > 10 µM; Ratio Ki (Homo sapiens [25]): > 1000
Fc1ccc(OC[C@@H]2CN(Cc3ccc(Cl)cc3)CCO2)cc1	–	–	38 nM	10.4 nM	–	–	–	79%	< 50%	51%	< 50%	83%	–
Cn1ncc2cc(CN3CCO[C@H](COc4ccccc4)C3)ccc21	83.1 ng/g	2.23	170 nM	47 nM	0.039	37.3 ng/mL	0.074	–	–	–	–	–	–
c1ccc(OC[C@@H]2CN(Cc3ccc4[nH]ccc4c3)CCO2)cc1	–	–	58 nM	15.9 nM	0.035	–	0.069	64%	< 50%	< 50%	< 50%	64%	–
Clc1ccc2c(CN3CCO[C@H](COc4ccccc4)C3)c[nH]c2c1	246 ng/g	3.29	8 nM	2.2 nM	0.006	74.8 ng/mL	0.01	93%	< 50%	70%	< 50%	94%	–

Further compounds by falling IC50 (D(4) dopamine receptor), results first:

concentration at 0.25 h [1]	Kp [2]	IC50 (D(4) dopamine receptor)	Ki (D(4) dopamine receptor)	Fu [3]	concentration at 0.25 h [4]	Fu (Plasma)	inhibition (D(2) dopamine receptor [15])	inhibition (D(1A) dopamine receptor [26])	inhibition (D(3) dopamine receptor [27])	inhibition (D(1B) dopamine receptor [28])	inhibition (D(2) dopamine receptor [29])	Compound	other results
197 ng/g	4.62	150 nM	42 nM	0.007	42.5 ng/mL	0.007	–	–	–	–	–	Clc1ccc(CN2CCO[C@H](COc3ccccc3)C2)cc1	–
108 ng/g	7.38	56 nM	14.3 nM	0.031	14.7 ng/mL	0.037	76%	< 50%	< 50%	< 50%	78%	COc1ccc(CN2CCO[C@H](COc3ccccc3)C2)cc1F	–
–	–	47 nM	13.1 nM	–	–	–	82%	< 50%	76%	< 50%	88%	COc1ccc(CN2CCO[C@H](COc3ccc(F)cc3)C2)cc1	–
–	–	42 nM	11.6 nM	0.01	–	0.025	60%	< 50%	< 50%	< 50%	52%	COc1cc(CN2CCO[C@H](COc3ccccc3)C2)ccc1Cl	–
132 ng/g	5.73	27 nM	7.4 nM	0.001	23.1 ng/mL	0.004	< 50%	–	–	–	–	Cc1ccc(CN2CCO[C@H](CSc3ccccc3)C2)cc1C	Ki (D(1B) dopamine receptor [6]): > 10 µM; Ratio Ki [7]: > 1000; Ratio Ki (Homo sapiens [10]): > 1000; Ratio Ki (Homo sapiens [12]): > 1000; Ki (D(1A) dopamine receptor [14]): > 10 µM; Ratio Ki (Homo sapiens [18]): > 1000; Ki (D(3) dopamine receptor [20]): > 10 µM; Ki (D(2) dopamine receptor [21]): > 10 µM; Ki (D(2) dopamine receptor [24]): > 10 µM; Ratio Ki (Homo sapiens [25]): > 1000
–	–	19.5 nM	5.4 nM	0.037	–	0.075	82%	< 50%	70%	< 50%	87%	COc1ccc2c(CN3CCO[C@H](COc4ccccc4)C3)c[nH]c2c1	–
–	–	18.9 nM	5.2 nM	0.017	–	0.047	76%	< 50%	< 50%	< 50%	78%	Fc1ccc2c(CN3CCO[C@H](COc4ccccc4)C3)c[nH]c2c1	–
–	–	11.9 nM	3.3 nM	0.015	–	0.016	< 50%	–	–	–	–	Fc1ccc2c(CN3CCO[C@H](COc4cccc(Cl)n4)C3)c[nH]c2c1	Ki (D(1B) dopamine receptor [6]): > 10 µM; Ratio Ki [7]: > 1000; Stability (Liver microsome [8]): Stable; inhibition (D(2) dopamine receptor [9]): < 10%; Ratio Ki (Homo sapiens [10]): > 1000; Drug metabolism (Liver microsome [11]): metabolite_detected; Ratio Ki (Homo sapiens [12]): > 1000; Stability (Liver microsome [13]): Stable; Ki (D(1A) dopamine receptor [14]): > 10 µM; Drug metabolism (Liver microsome [16]): metabolite_detected; inhibition (D(1B) dopamine receptor [17]): < 10%; Ratio Ki (Homo sapiens [18]): > 1000; inhibition (D(1A) dopamine receptor [19]): < 10%; Ki (D(3) dopamine receptor [20]): > 10 µM; Ki (D(2) dopamine receptor [21]): > 10 µM; inhibition (D(3) dopamine receptor [22]): < 10%; inhibition (D(2) dopamine receptor [23]): < 10%; Ki (D(2) dopamine receptor [24]): > 10 µM; Ratio Ki (Homo sapiens [25]): > 1000
